Laboratory results reported in ChEMBL document CHEMBL1140443, “Inhibitors of apoptosis in lymphocytes: synthesis and biological evaluation of compounds related to pifithrin-alpha” (J Med Chem, 2005).

Assays:
Mus musculus [1] = organism: Mus musculus; assay: Average percent survival of C57Bl/6 mice thymocytes from Dexamethasone (5 uM) induced apoptosis at 10 uM
[2] = Concentration for 95% confidence interval (CI) in dexamethasone-induced mice thymocytes; range 8.49-12.32 uM; assay type: functional, Mus musculus
Outline: (§1)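 Thymocytes from young C57Bl/6 mice, cultured at 37 °C in 5% CO2 in RPMI 1640 with 10% FBS and penicillin/streptomycin, plated at 10⁷ cells/mL. Cells were preincubated 30 min with graded compound concentrations (DMSO stock), then given 5 μM dexamethasone for 6 h. Cells were stained 30 min with 40 nM DiOC6 and 5 μg/mL PI and read by flow cytometry; DiOC6-high/PI-low cells were scored viable. EC50 was taken from a nonlinear one-site fit, with its 95% confidence interval.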

Mus musculus [3] = organism: Mus musculus; assay: Concentration required to inhibit dexamethasone-induced death of mice thymocytes; assay type: functional, organism-based
Outline: as §1

[4] = Concentration for 95% confidence interval (CI) in dexamethasone-induced mice thymocytes; range 0.95-1.57 uM; assay type: functional, Mus musculus
Outline: as §1

[5] = Concentration for 95% confidence interval (CI) in dexamethasone-induced mice thymocytes; range 1.45-2.80 uM; assay type: functional, Mus musculus
Outline: as §1

[6] = Concentration for 95% confidence interval (CI) in dexamethasone-induced mice thymocytes; range 4.64-7.91 uM; assay type: functional, Mus musculus
Outline: as §1

[7] = Concentration for 95% confidence interval (CI) in dexamethasone-induced mice thymocytes; range 3.86-13.70 uM; assay type: functional, Mus musculus
Outline: as §1

[8] = Concentration for 95% confidence interval (CI) in dexamethasone-induced mice thymocytes; range 2.78-5.16 uM; assay type: functional, Mus musculus
Outline: as §1

[9] = Concentration for 95% confidence interval (CI) in dexamethasone-induced mice thymocytes; range 3.26-8.82 uM; assay type: functional, Mus musculus
Outline: as §1

[10] = Concentration for 95% confidence interval (CI) in dexamethasone-induced mice thymocytes; range 2.95-5.88 uM; assay type: functional, Mus musculus
Outline: as §1

[11] = Concentration for 95% confidence interval (CI) in dexamethasone-induced mice thymocytes; range 6.02-8.76 uM; assay type: functional, Mus musculus
Outline: as §1

[12] = Concentration for 95% confidence interval (CI) in dexamethasone-induced mice thymocytes; range 2.78-34.83 uM; assay type: functional, Mus musculus
Outline: as §1

[13] = Concentration for 95% confidence interval (CI) in dexamethasone-induced mice thymocytes; range 2.86-6.89 uM; assay type: functional, Mus musculus
Outline: as §1

[14] = Concentration for 95% confidence interval (CI) in dexamethasone-induced mice thymocytes; range 4.08-13.75 uM; assay type: functional, Mus musculus
Outline: as §1

[15] = Concentration for 95% confidence interval (CI) in dexamethasone-induced mice thymocytes; range 3.95-5.75 uM; assay type: functional, Mus musculus
Outline: as §1

[16] = Concentration for 95% confidence interval (CI) in dexamethasone-induced mice thymocytes; range 3.07-5.28 uM; assay type: functional, Mus musculus
Outline: as §1

[17] = Concentration for 95% confidence interval (CI) in dexamethasone-induced mice thymocytes; range 4.61-7.00 uM; assay type: functional, Mus musculus
Outline: as §1

SMILES | Survival (Mus musculus [1]) | further results
Brc1ccc(-c2cn3c(n2)sc2ccccc23)cc1 | 22% | 
c1ccc(-c2cn3c(n2)sc2ccccc23)cc1 | 73% | CI [2]: 12.32 µM; EC50 (Mus musculus [3]): 10.2 µM
Cc1ccc(-c2cn3c(n2)sc2ccccc23)cc1 | 73% | CI [4]: 1.57 µM; EC50 (Mus musculus [3]): 1.22 µM
O=[N+]([O-])c1ccc(-c2cn3c4c(sc3n2)CCCC4)cc1 | 11% | 
Cc1ccc(-c2cn3c4c(sc3n2)CCCC4)cc1 | 54% | CI [5]: 2.8 µM; EC50 (Mus musculus [3]): 2.01 µM
Fc1cccc(-c2cn3c4c(sc3n2)CCCC4)c1 | 34% | 
Clc1ccc(-c2cn3c4c(sc3n2)CCCC4)cc1 | 35% | 
[N-]=[N+]=Nc1ccc(-c2cn3c4c(sc3n2)CCCC4)cc1 | 50% | 
Cc1ccc(C(=O)CSc2nc3ccccc3s2)cc1 | 16% | 
Cc1ccc(-c2cn3c(n2)nc(Cl)c2ccccc23)cc1 | 46% | 
COc1ccc(-c2cn3c4c(sc3n2)CCCC4)cc1 | 28% | 
Cc1ccc(C(=O)Cn2c(=N)sc3ccccc32)cc1 | 21% | EC50 (Mus musculus [3]): > 10 µM
N=c1sc2c(n1CC(=O)c1ccccc1)CCCC2 | 59% | CI [6]: 7.91 µM; EC50 (Mus musculus [3]): 6.06 µM
FC(F)(F)c1ccc(-c2cn3c4c(sc3n2)CCCC4)cc1 | 27% | 
Cc1ccc(-c2cn3c(n2)nc(O)c2ccccc23)cc1 | 28% | 
N=c1sc2c(n1CC(=O)c1ccc(Cl)c(Cl)c1)CCCC2 | 57% | EC50 (Mus musculus [3]): 7.28 µM; CI [7]: 13.7 µM
Cc1ccc(-c2cn3c(n2)sc2cc(Br)ccc23)cc1 | 39% | 
N=c1sc2ccccc2n1CC(=O)c1ccc(C2CCCC2)cc1 | 33% | 
CC(=O)N1C(c2ccc(C)cc2)N=C2c3ccccc3N=CN21 (stereo not drawn) | 23% | 
N=c1sc2ccccc2n1CC(=O)c1ccccc1 | 20% | 
Cc1ccc(-c2nc3sc4ccccc4n3c2Br)cc1 | 24% | 
Cc1ccc(C(=O)CSc2nc3ccccc3[nH]2)cc1 | 15% | 
Cc1ccc(-c2csc3nc4ccccc4n23)cc1 | 48% | 
C#CCn1c(=N)sc2ccccc21 | 23% | 
Cc1ccc(C(=O)Cn2c(=O)sc3ccccc32)cc1 | 30% | 
Cc1ccc(-c2nc3c4ccccc4ncn3n2)cc1 | 17% | 

SMILES | Survival (Mus musculus [1]) | further results
Cc1ccc(S(=O)(=O)Nc2nc3ccccc3s2)cc1 | 26% | 
c1ccc(-c2ccc(-c3cn4c5c(sc4n3)CCCC5)cc2)cc1 | 75% | CI [8]: 5.16 µM; EC50 (Mus musculus [3]): 3.79 µM
Fc1ccc(-c2cn3c4c(sc3n2)CCCC4)cc1F | 44% | 
O=C(Oc1ccc(-c2cn3c4c(sc3n2)CCCC4)cc1)c1ccccc1 | 23% | 
Cc1ccc(-c2cn3cnc4ccccc4c3n2)cc1 | 26% | 
Cc1ccc(-c2nc3sc4c(n3c2Br)CCCC4)cc1 | 27% | 
N=c1sc2ccccc2n1CC(=O)c1ccc(-c2ccc3ccccc3c2)cc1 | 62% | EC50 (Mus musculus [3]): > 10 µM
Cc1ccc(C(=O)CNc2ncnc3ccccc23)cc1 | 32% | 
c1ccc2c(c1)sc1nc(-c3ccc(C4CCCC4)cc3)cn12 | 36% | 
N=c1sc2c(n1CC(=O)c1ccc(F)cc1)CCCC2 | 48% | 
Clc1ccc(-c2cn3c4c(sc3n2)CCCC4)cc1Cl | 36% | 
N=c1sc2c(n1CC(=O)c1ccc([N+](=O)[O-])cc1)CCCC2 | 21% | 
Cc1ccc(/C=N/Nc2ncnc3ccccc23)cc1 | 23% | 
N=c1sc2c(n1CC(=O)c1ccc(OC(=O)c3ccccc3)cc1)CCCC2 | 17% | 
Cc1ccc(C(=O)Cn2c(=O)oc(=O)c3ccccc32)cc1 | 28% | 
N=c1sc2c(n1CC(=O)c1ccc(Cl)cc1)CCCC2 | 59% | CI [9]: 8.82 µM; EC50 (Mus musculus [3]): 5.37 µM
Cc1ccc(-c2cn3c(n2)sc2cc(O)ccc23)cc1 | 19% | 
N#Cc1ccc(-c2cn3c4c(sc3n2)CCCC4)cc1 | 21% | 
Cc1cn2c(n1)sc1ccccc12 | 22% | 
N#Cc1ccc(C(=O)Cn2c3c(sc2=N)CCCC3)cc1 | 40% | 
Nc1ccc(-c2cn3c4c(sc3n2)CCCC4)cc1 | 18% | 
COc1ccc(C(=O)Cn2c3c(sc2=N)CCCC3)cc1 | 66% | EC50 (Mus musculus [3]): 7.54 µM
Cc1ccc(C(=O)Cn2c3c(sc2=N)CCCC3)cc1 | 72% | CI [10]: 5.88 µM; EC50 (Mus musculus [3]): 4.16 µM
Cc1ccc(-c2cn3ccsc3n2)cc1 | 27% | 
N=c1sc2ccccc2n1CC(=O)c1ccc(-c2ccccc2)cc1 | 66% | CI [11]: 8.76 µM; EC50 (Mus musculus [3]): 7.26 µM
N=c1sc2ccccc2n1CC(=O)c1ccc(N2CCCC2)cc1 | 64% | EC50 (Mus musculus [3]): 9.84 µM; CI [12]: 34.83 µM

SMILES | Survival (Mus musculus [1]) | further results
Cc1ccc(C(=O)Cn2/c(=N/S(=O)(=O)c3ccccc3)sc3ccccc32)cc1 | 48% | 
c1ccc(-c2cn3c4c(sc3n2)CCCC4)cc1 | 19% | 
Clc1ccccc1-c1cn2c3c(sc2n1)CCCC3 | 37% | 
N=c1sc2c(n1CC(=O)c1cccc(F)c1)CCCC2 | 54% | EC50 (Mus musculus [3]): 9.69 µM
COc1ccc2c(c1)sc1nc(-c3ccc(C)cc3)cn12 | 68% | CI [13]: 6.89 µM; EC50 (Mus musculus [3]): 4.44 µM
Brc1ccc(-c2cn3c4c(sc3n2)CCCC4)cc1 | 35% | 
c1ccc(-c2ccc(-c3cn4c(n3)sc3ccccc34)cc2)cc1 | 59% | CI [14]: 13.75 µM; EC50 (Mus musculus [3]): 8.12 µM
CCOC(=O)Cn1c2c(sc1=N)CCCC2 | 27% | 
c1ccc2cc(-c3ccc(-c4cn5c6c(sc5n4)CCCC6)cc3)ccc2c1 | 57% | EC50 (Mus musculus [3]): 4.77 µM; CI [15]: 5.75 µM
N=c1sc2ccccc2n1Cc1ccccc1 | 20% | 
N=c1sc2c(n1CC(=O)c1ccc(C(F)(F)F)cc1)CCCC2 | 36% | 
N=c1sc2c(n1CC(=O)c1ccc(Br)cc1)CCCC2 | 31% | 
c1ccc(-c2cnc3sc4ccccc4n23)cc1 | 15% | 
c1cc(N2CCCC2)ccc1-c1cn2c3c(sc2n1)CCCC3 | 50% | EC50 (Mus musculus [3]): > 10 µM
Cc1ccc(C(=O)Cn2c(=N)oc3ccc(Cl)cc32)cc1 | 19% | 
N=c1sc2c(n1CC(=O)c1ccc(-c3ccc4ccccc4c3)cc1)CCCC2 | 58% | EC50 (Mus musculus [3]): 4.02 µM; CI [16]: 5.28 µM
CSC(=N)NC(=O)c1ccccc1NCC(=O)c1ccc(C)cc1 | 31% | 
Cc1ccc(C(=O)Cn2ccsc2=N)cc1 | 27% | 
Cc1ccc(Cn2c(=N)sc3ccccc32)cc1 | 8% | 
Fc1ccc(-c2cn3c4c(sc3n2)CCCC4)cc1 | 33% | 
Cc1ccc(-c2cn3c(n2)sc2cc(N)ccc23)cc1 | 27% | 
N=c1sc2c(n1CC(=O)c1ccc(F)c(F)c1)CCCC2 | 40% | 
Cc1ccc(C(=O)Cn2c3c(sc2=O)CCCC3)cc1 | 40% | 
O=C(O)c1ccc(-c2cn3c4c(sc3n2)CCCC4)cc1 | 20% | 
Oc1ccc(-c2cn3c4c(sc3n2)CCCC4)cc1 | 21% | 
[N-]=[N+]=Nc1ccc(C(=O)Cn2c3c(sc2=N)CCCC3)cc1 | 56% | EC50 (Mus musculus [3]): 5.68 µM; CI [17]: 7 µM
